Bioassay records (PubChem BioAssay)
Rev-erbA mod – Rev-erb alpha (human) modulation | AID 1259318 | 370,000 tested, 0.79% active | P20393 | activity, % at 10 µM | Rev-erbα–FITC-DNA binding, fluorescence polarization, 90 min;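 active = activity above about 14%, limit read from the data; passing the limit was not always enough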;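 note: 0% = DMSO wells with 35 nM protein and 100% = DMSO wells with 750 nM protein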
Target sequence (P20393 whole entry, looked up): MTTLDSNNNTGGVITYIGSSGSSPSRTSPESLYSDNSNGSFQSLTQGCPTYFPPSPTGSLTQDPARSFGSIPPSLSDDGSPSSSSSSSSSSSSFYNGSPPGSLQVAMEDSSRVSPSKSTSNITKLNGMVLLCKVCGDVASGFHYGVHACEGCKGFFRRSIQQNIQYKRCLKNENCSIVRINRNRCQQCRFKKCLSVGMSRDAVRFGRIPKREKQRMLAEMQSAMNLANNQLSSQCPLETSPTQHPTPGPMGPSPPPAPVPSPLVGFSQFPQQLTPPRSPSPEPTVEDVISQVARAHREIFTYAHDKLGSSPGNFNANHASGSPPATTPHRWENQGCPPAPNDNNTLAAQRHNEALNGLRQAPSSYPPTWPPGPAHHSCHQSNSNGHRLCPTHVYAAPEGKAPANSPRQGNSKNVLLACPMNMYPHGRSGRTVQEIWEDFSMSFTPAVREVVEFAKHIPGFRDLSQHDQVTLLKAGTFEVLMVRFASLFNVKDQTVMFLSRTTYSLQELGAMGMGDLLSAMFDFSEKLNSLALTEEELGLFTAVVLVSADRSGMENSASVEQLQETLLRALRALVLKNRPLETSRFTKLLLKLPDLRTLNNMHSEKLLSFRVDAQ
NR2E3 ag-1 – activates human photoreceptor nuclear receptor NR2E3 | Q9Y5X4 | GST-NR2E3/biotin-RetCOR TR-FRET, 1536-well | inhibition of corepressor binding, % at 4.78 µM | 320,000 tested, 0.12% active | AID 2300;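 active = percent inhibition above the cutoff of mean plus 3 SD of all tested compounds, set per screening campaign, cut at about 20% in these data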;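 note: 0% = DMSO wells and 100% = biotin wells as full block of FRET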
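Assay system: NR2E3–RetCOR corepressor complex. Quantity: 1.35 nM GST-NR2E3. Buffer or medium: pH 7.5 Tris-based buffer. Reagent: biotinylated RetCOR corepressor at 7 nM final. Schedule: 5 h at 4 °C. Detection: TR-FRET, emission read at 617 and 671 nm. Replicates: one well per compound, singlicate testing.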
NR2E3 ag-2 – activates human NR2E3 receptor. CHO-S Gal4-NCOR/VP16-NR2E3 two-hybrid, luciferase. 360,000 tested, 0.35% active. Q9Y5X4. inhibition of corepressor binding, % at 3.98 µM. AID 602229;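 active = inhibition above the mean of all tested compounds plus 3 SD, cut at about 70% in these data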;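 note: 0% = DMSO with NR2E3 transfected cells and 100% = cells lacking NR2E3 construct; higher means lower luciferase signal from less NR2E3 corepressor binding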
PG9 Ab binder – small molecules binding HIV-1 gp120 antibody PG9 | TR-FRET gp120-PG9 antibody binding | inhibition, % at 6.7 µM | 360,000 tested, 0.43% active; in the data active = inhibition above about 8.5%
Rev-erbA confirm – confirmation of modulators of human Rev-erb alpha DNA binding; shares compounds with Rev-erbA mod; Rev-erb alpha FITC-DNA binding, fluorescence polarization, 90 min; activation, % at 25 µM; 3,000 tested, 61% active; AID 1259319;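 active = activation at or above a set limit, or at least 3 SD above the negative control mean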;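 note: 0% = 35 nM protein with DMSO and 100% = 750 nM protein high control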
RORg DNA counter – affects RORgamma DNA binding in a Rev-erb alpha counter-screen; purified RORgamma protein-FITC-DNA binding, fluorescence polarization; IC50, µM; 910 tested, 8% active; shares compounds with Rev-erbA mod; AID 1259320;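 active = Compounds whose fitted half-maximal concentration for disrupting protein-DNA binding is below 10 micromolar; the record names Rev-erb in its text, so the target is in doubt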
An asterisk follows results filed as active; i = inactive; . = not tested or not shown. In the library only some 1.4% were active in any assay of this set; here they are far more common.

SMILES	Rev-erbA mod	NR2E3 ag-1	NR2E3 ag-2	PG9 Ab binder	Rev-erbA confirm	others
CC(=O)Oc1ccccc1C1C[C@]2(C)CC(=O)NC2N1C(C)=O (some centres undefined)	-1	3	-9	-3	.
CCOC(=O)CN(C(=O)COc1nc(-c2ccccc2)cc(C)c1C#N)c1ccccc1C	-3	1	16	-1	.
CCCOc1ccc(Cl)cc1CNc1ccccc1	1	15	-2	-1	.
CCOCCn1ccc2c(OCC(=O)Nc3ccc(OC)c(OC)c3)cccc2c1=O	-2	-4	37	1	.
Cc1cc(C(=O)CSc2nc(N)cc(=O)[nH]2)c(C)n1CC1CCCO1 (centres undefined)	-14	.	-41	-1	.
COc1ccccc1C(=O)Nc1nnc(-c2ccc(F)cc2)s1	36*	2	-88	0	39*	RORg DNA counter=>40
O=C(CSc1nnnn1-c1ccccc1)Nc1ccc(Cl)cc1	1	0	-19	0	.
CCCCCCCNC(=O)C1(CC2CC(c3cccc(Br)c3)=NO2)CCN(C(=O)c2ccccc2)CC1 (centres undefined)	-2	2	7	1	.
Cc1ccccc1C(=O)NC(C)C(c1cccs1)N1CCOCC1 (centres undefined)	-1	1	-12	0	.
COc1ccc2c(C)cc(SCC(=O)NC3CCCCC3)nc2c1	121*	.	14	2	53*	RORg DNA counter=>40
Cc1ccc(CN[C@@H]2CC[C@@]34CCCN3C(=O)CCC[C@H]4C2)o1	1	.	.	.	.
CCOC(=O)c1ccc(NC(=O)c2n[nH]c(=O)c3ccccc23)cc1	21	6	-5	-2	.
Cc1ccc(OCC(=O)Nc2sc3c(c2C#N)CC(C)(C)NC3(C)C)cc1	-7	0	-8	1	.
CCCCCCSc1ccc(-c2nc3ccc(C)cn3c2NCCCC)cc1OC	16*	.	-27	2	6
Cn1c(SCC(=O)Nc2cccc(Br)c2)nnc1-c1cc2ccccc2o1	42*	-323	-3	-9	60*
O=C(COC(=O)c1ccc[nH]c1=O)NCCC1=CCCCC1	-11	.	-26	0	.
Cc1ccc(NC(=O)CSc2nc3ccccc3c(=O)n2CCCN2CCCCC2)cc1Cl	3	2	-21	1	.
Cc1[nH]c2ccccc2c1/C=N/Nc1ccc([N+](=O)[O-])cc1	22*	0	-9	-1	16
COc1ccc2oc(C(=O)Nc3ccccc3N3CCOCC3)c(C)c2c1	29*	3	-26	2	9
Cc1nc2ccc(C(=O)OCc3nnc(-c4ccc(Br)cc4)o3)cc2nc1C	23*	0	-7	-3	19*
COc1cccc(-c2nc(CS(=O)(=O)CC(=O)NCc3ccc(Cl)cc3)c(C)o2)c1	29*	-3	-22	3	32*	RORg DNA counter=>40
COc1ccc(S(=O)(=O)N2CCOCC2)cc1C(=O)NCc1ccccc1CN1CCCC1	2	2	-1	-2	.
Nc1c(-c2cccs2)cnc2c(-c3ccc(F)cc3)cnn12	35*	0	-168	-2	6
C=CCOc1ccc(/C(O)=C2\C(=O)C(=O)N(CCN(C)C)C2c2cccs2)cc1 (centres undefined)	29*	1	-20	-1	35*	RORg DNA counter=>40
COc1ccccc1-c1ccc2c(c1)C(C)(Cc1cccc(F)c1)C(=O)N2 (centres undefined)	63*	.	5	-1	88*	RORg DNA counter=>40
SMILES	Rev-erbA mod	NR2E3 ag-1	NR2E3 ag-2	PG9 Ab binder	Rev-erbA confirm	others
CCOC(=O)c1c(-c2cccs2)csc1NC(=O)c1ccncc1	29*	-5	-26	-3	28*
CN(C)S(=O)(=O)c1cccc(-c2nnc(SCc3ccc4c(c3)OCCO4)o2)c1	1	2	-1	0	.
Cc1cccc(N2CCN(Cc3ccoc3)CC2)c1C	0	0	-8	0	.
CCOCC(=O)Nc1c(C(=O)Nc2ccc3c(c2)OCO3)oc2ccccc12	-1	-1	-4	0	.
Cc1ccc(CC#N)c(-c2c(CC#N)ccc(C)c2C)c1C	0	.	-28	-1	.
N#Cc1c(N2CCSCC2)nsc1-c1ccccc1Cl	23*	.	-47	4	28*
Cc1cc2c(cc(C(=O)OC(C)C(=O)NCc3ccccc3)n2C)o1 (centres undefined)	26*	.	-13	-1	18*
CC(=O)Nc1cccc(Nc2nc(-c3ccccc3)nc3ccccc23)c1	-1	-3	-16	0	.
COC(=O)c1ccc2nc(-c3ccco3)c(Cc3ccccc3OC)n2c1	-3	.	.	1	.
COc1ccc(C(C)=O)cc1CSc1nc2cc(C(=O)O)ccc2c(=O)n1Cc1ccccc1	-2	4	-1	-1	.
Cc1ccc[n+](-c2nc([O-])sc2/C=N/Nc2ccc([N+](=O)[O-])cc2)c1	26*	-4	-12	-4	14
O=c1c2ccccc2nc2sc3ccccc3n12	22*	0	-130	-1	32*	RORg DNA counter=>40
COc1ccc(CNC(=O)C(=O)NCC2OCCN2S(=O)(=O)c2ccc(F)cc2)cc1 (centres undefined)	-5	0	19	-3	.
Cc1ccc(C)c(NS(=O)(=O)c2ccc(-c3coc(C)n3)cc2)c1	-1	2	19	1	.
O=C(Nc1ccc(-c2nc3cc(Cl)ccc3c(=O)o2)cc1)c1ccco1	27*	1	10	0	0
CCOC(=O)N1CCC(NC(=O)c2cc(C)c3c(C)nn(-c4ccccc4)c3n2)CC1	19*	-1	-8	-1	-13
CC1(c2nnc(-c3ccc(F)cc3)o2)CC(c2ccncc2)=NO1 (centres undefined)	.	-1	.	.	.
Cc1ccc(NC(=O)CN(C)C(=O)c2sc3cc(Cl)ccc3c2Cl)cc1	14	0	-22	5	.
COc1ccc(C(=O)c2c[nH]c(C(=O)NCc3cccs3)c2)cc1	43*	0	-24	0	63*	RORg DNA counter=>40
Cc1oc2c(C)c3oc(=O)c4c(c3cc2c1C)CCC4	46*	.	-41	1	9
C[C@@H]1C=CCCO[C@]12C(=O)N(CC1CC1)c1cccc(Br)c12	13*	.	.	1	-2
CC(=O)N1CCc2cc(N=NC3=C(O)CC(C)(C)CC3=O)ccc21	20*	-1	-8	-3	20*
Cc1sc2nc(SCC(=O)NCCO)n(-c3ccccc3)c(=O)c2c1C	0	-1	-3	-1	.
COc1ccc(C(=O)Nc2nc(C)c(C(C)=O)s2)cc1S(=O)(=O)N1CCOCC1	58*	3	-29	0	144*	RORg DNA counter=>40
CCC(CC)COC(=O)C1=C(C)NC(=O)NC1c1ccccc1Br (centres undefined)	17*	-2	-9	-1	15
Oc1ccc2ccccc2c1N=Nc1ccccc1F	19*	-2	-6	1	5
NC(=O)c1cc(Cc2ccccc2)sc1NC(=O)c1ccco1	5	2	-155	2	.
